Twelve compounds from paper PMC5632530 (Cell, 2017) can be followed below.

The subject of assay [1] is 3T3-L1 mouse preadipocytes. As to the kind of experiment: Adipocyte phenotypic screen: lipid accumulation by Nile Red. It counts as cell-based. Conditions: for adipogenic activity in adipogenesis-related assays, in words: compounds 10 μM, 3T3-L1; for effect of co-treatment on the pro-adipogenic effects of 25: 10 μM with 25 (10 μM), Nile Red staining or adipogenic gene expression. The method in brief: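 3T3-L1 preadipocytes were induced two days post-confluence with dexamethasone (1 μM), IBMX (0.5 mM) and insulin (1 μg/ml), plus DMSO (0.1%), test compound (10 μM), test compound with probe, or rosiglitazone (2 μM). They were stained with Nile Red and Hoechst at day 7 of differentiation, imaged, and harvested for RNA. Mean ± SD, n = 3.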

For assay [2], the target named is T1, PGRMC2 (Mus musculus, UniProt Q80UU9).
T1 sequence (Q80UU9 1-217): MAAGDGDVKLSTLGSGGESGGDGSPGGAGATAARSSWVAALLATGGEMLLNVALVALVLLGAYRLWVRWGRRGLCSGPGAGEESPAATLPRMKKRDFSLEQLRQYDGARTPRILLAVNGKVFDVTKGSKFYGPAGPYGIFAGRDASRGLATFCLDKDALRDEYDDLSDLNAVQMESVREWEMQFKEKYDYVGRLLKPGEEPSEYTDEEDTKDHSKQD
As to the kind of experiment: Quantitative proteomic. Type of assay: binding.

The target in assay [3] is T2, human PGRMC2 (Homo sapiens, UniProt O15173).
T2 sequence (O15173 1-223): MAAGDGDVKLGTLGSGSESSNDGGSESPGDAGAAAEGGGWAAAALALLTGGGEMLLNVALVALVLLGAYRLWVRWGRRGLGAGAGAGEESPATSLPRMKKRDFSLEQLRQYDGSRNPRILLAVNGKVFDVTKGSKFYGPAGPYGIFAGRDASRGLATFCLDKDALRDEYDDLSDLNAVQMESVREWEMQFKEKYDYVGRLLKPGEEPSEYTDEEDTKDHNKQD
It counts as binding. Conditions: HEK293T cells. The method in brief:
(§1)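 HEK293T cells were transfected with human PGRMC2 and lysed 48 hr later. Lysates (1 mg/mL) were incubated with probe and competitor or DMSO for 30 min at room temperature, UV-irradiated, clicked to TAMRA azide, and analysed by in-gel fluorescence. Blockade curves: mean ± SD (n = 3 or 4), four-parameter non-linear fit.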

In assay [4] the test system is non-adipocyte cell lines. As to the kind of experiment: Lipid accumulation in non-adipocyte cell lines. It counts as cell-based.
Assay [5] concerns the target PGRMC1 (Mus musculus, UniProt O55022). As to the kind of experiment: Quantitative proteomic. It counts as binding. Conditions: 10 μM.
Assay [6] concerns the target cathepsin B (CTSB) (Homo sapiens, UniProt P07858). In words: Competition of FFF 9 labeling of the active-site proximal peptide of CTSB. Type of assay: binding. The method in brief: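 Cells were treated with probe (200–250 μM) with or without competitor in serum-free DMEM, UV-crosslinked, and lysed. Probe-labeled proteins were clicked to light or heavy biotin-TEV-azide (100 μM final) with CuSO4, TBTA and TCEP. Samples were combined, streptavidin-enriched, trypsin-digested on bead and released by TEV cleavage (50 mM Tris pH 8, 0.5 mM EDTA, 1 mM DTT). Probe-modified peptides were quantified by LC-MS.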

Assay [7] deals with T3, PTGR2 (Homo sapiens, UniProt Q8N8N7). In words: In vitro LCMS-based activity assay for PTGR2. Type of assay: biochemical.
T3 sequence (Q8N8N7 whole entry): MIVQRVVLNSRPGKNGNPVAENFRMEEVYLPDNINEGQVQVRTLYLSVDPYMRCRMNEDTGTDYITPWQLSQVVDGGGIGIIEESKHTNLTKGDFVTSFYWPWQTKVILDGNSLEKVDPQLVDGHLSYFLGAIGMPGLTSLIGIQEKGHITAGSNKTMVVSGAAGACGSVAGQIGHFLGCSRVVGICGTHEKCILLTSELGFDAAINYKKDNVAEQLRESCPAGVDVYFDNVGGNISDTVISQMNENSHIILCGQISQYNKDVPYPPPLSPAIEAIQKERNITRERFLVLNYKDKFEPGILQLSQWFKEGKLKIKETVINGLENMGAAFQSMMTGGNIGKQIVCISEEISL
Assay [8] deals with T3, PTGR2. Type of assay: binding. Summed up:
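HEK293T cells were transiently transfected with C-terminally FLAG-tagged human PTGR2 (pRK5, PEI). Cells at ~90% confluence were washed and treated in serum-free medium with probe plus competitor or DMSO for 30 min at 37°C, then irradiated at 365 nm for 10 min. Lysates (1 mg/mL) were clicked to TAMRA azide (25 μM) and fluorescence was read on gel. Curves: mean ± SD (n = 3 or 4), four-parameter fit.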

The target of assay [9] is endogenous PTGR2 (Homo sapiens, UniProt Q8N8N7). Type of assay: binding. Summed up: (§2)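 SILAC-labeled HEK293T cells were used: heavy cells received FFF probe plus competitor and light cells received probe plus DMSO, in serum-free medium for 30 min at 37°C, followed by 365 nm UV for 10 min. Lysates (1.5 mg/mL) were mixed 1:1, clicked to biotin-azide, streptavidin-enriched, trypsin-digested and analysed by LC-MS. Ratios were averaged from ≥2 biological replicates.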
Chain of endogenous PTGR2 (Q8N8N7 whole entry): as above

The target of assay [10] is T4, ZADH2 (Homo sapiens, UniProt Q8N4Q0).
T4 sequence (Q8N4Q0 1-377): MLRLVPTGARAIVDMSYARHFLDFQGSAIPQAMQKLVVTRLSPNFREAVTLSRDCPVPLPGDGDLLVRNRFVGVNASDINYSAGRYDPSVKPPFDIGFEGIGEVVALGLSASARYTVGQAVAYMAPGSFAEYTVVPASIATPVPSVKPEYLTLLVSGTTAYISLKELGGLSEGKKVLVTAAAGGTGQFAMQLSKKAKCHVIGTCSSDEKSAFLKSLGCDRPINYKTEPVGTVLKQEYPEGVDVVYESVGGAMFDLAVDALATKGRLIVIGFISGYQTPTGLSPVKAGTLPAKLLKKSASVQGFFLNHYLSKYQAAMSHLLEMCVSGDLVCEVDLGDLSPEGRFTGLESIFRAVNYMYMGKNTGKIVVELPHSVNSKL
In words: MS-based competitive profiling with FFF 8: cross-reactivity with ZADH2. Conditions: competition of FFF 8 labeling. Type of assay: binding. Summed up:
as §2

Assay [11] deals with T3, PTGR2. It counts as cell-based. Conditions: cells recombinantly expressing PTGR2. The method in brief:
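HEK293T cells were co-transfected (PEI) with a UAS-luciferase reporter, GAL4-DBD or GAL4-DBD::PPARγ-LBD, and full-length PTGR2 as indicated. After 24 hr they were treated with DMSO, 15-keto-PGE2 (20 μM), test compounds, or rosiglitazone (2 μM) control. After 16 hr cells were lysed and luciferase activity was measured.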

Assay [12] addresses T5, PPARγ (Homo sapiens, UniProt P37231).
T5 sequence (P37231 238-503 limits assumed): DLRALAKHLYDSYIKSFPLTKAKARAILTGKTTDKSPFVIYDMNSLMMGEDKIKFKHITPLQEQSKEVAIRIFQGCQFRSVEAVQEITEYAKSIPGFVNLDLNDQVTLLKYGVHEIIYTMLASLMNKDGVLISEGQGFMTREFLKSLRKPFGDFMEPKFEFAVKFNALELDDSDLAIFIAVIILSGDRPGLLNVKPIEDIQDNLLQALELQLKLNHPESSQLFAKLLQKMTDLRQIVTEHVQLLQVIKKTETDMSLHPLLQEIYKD
In words: PPARγ luciferase reporter assay, direct modulation of PPARγ. It counts as cell-based. A general note: A reporter such as luciferase makes a cellular process visible.

In assay [13] the target is T3, PTGR2. In words: cell-based.
The target of assay [14] is T2, human PGRMC2. In words: In vitro gel-based competition of FFF probe 25 labeling of PGRMC2. It counts as binding. Summed up: as §1

Each structure is given as a SMILES string. Some results are limits rather than exact numbers.

Chain of PGRMC1 (O55022 whole entry): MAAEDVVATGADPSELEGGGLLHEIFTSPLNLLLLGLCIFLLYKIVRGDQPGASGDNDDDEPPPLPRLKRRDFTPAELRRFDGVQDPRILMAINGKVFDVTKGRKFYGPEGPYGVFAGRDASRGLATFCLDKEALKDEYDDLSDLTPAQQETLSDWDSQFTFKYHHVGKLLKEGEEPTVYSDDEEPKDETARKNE

Turning to `CCCC(=O)N[C@@H](CC(C)C)C(=O)N[C@H]1CCCc2ccccc21` [Compound 29, (S)-2-butyramido-4-methyl-N-((S)-1,2,3,4-tetrahydronaphthalen-1-yl)pentanamide], in [1], the “adipogenic activity in adipogenesis-related assays, in words” value (“adipogenic activity” below) was “inactive controls”.

On to `CCCC(=O)N[C@@H](CC(C)C)C(=O)Nc1ccc2ccccc2c1` [Compound 27, (S)-2-butyramido-4-methyl-N-(naphthalen-2-yl)pentanamide], for which the “adipogenic activity” value in [1] is on record as “active”. Also, the “competition of 25 (10 μM) enrichment of PGRMC2 (SILAC ratio)” value in assay [2] (10× competitor) is recorded as > 3 fold. For the same compound, the “blockade of 25 labeling of recombinant human PGRMC2 by competitor” value in [3] is reported as “blocked in a concentration-dependent manner”.

With `CCCC(=O)N[C@@H](CC(C)C)C(=O)NCCc1ccc2c(c1)OCO2` [Compound 30, (S)-N-(2-(benzo[d][1,3]dioxol-5-yl)ethyl)-2-butyramido-4-methylpentanamide], in [1], the “adipogenic activity” value was “inactive controls”.

Consider `C#CCCC1(CCC(=O)N[C@@H](CC(C)C)C(=O)Nc2ccc3ccccc3c2)N=N1` [Compound 25, (S)-2-(3-(3-(but-3-yn-1-yl)-3H-diazirin-3-yl)propanamido)-4-methyl-N-(naphthalen-2-yl)pentanamide], for which the “lipid accumulation, in words” value in assay [1] (Nile Red) is listed as “one of the highest levels of lipid accumulation”. Also, the “lipid accumulation in non-adipocyte cell lines” value in assay [4] is on record as “did not induce lipid accumulation”. For the same compound, the “preferential enrichment of PGRMC2 by 25 over 26 (SILAC ratio)” value in assay [2] (10 μM each, 30 min) is > 3 fold. The “enrichment of PGRMC1 by 25 over 26” value in assay [5] is “not preferentially enriched”. The “labeling of recombinant human PGRMC2 by FFF probe” value in [3] is given as “strongly labeled”.

In the case of `CC(NC(=O)[C@H](Cc1ccccc1)NC(=O)OCc1ccccc1)C(=O)CF` (some centres unmarked) [Z-FA-FMK], the “blockade of probe 9 interaction with CTSB peptide (aa 315–332)” value in assay [6] is “blocked”.

With `CCCC(=O)N[C@@H](C)C(=O)Nc1cc(OC)c2ccccc2c1` [Compound 28, (S)-N-(1-((4-methoxynaphthalen-2-yl)amino)-1-oxopropan-2-yl)butyramide], in [1], the “adipogenic activity” value is “largely inactive”.

Take `COc1ccccc1N1CCN(C(=O)Cc2ccccc2)CC1` [Compound 22, 1-(4-(2-Methoxyphenyl)piperazin-1-yl)-2-phenylethan-1-one]: the “increase in potency relative to 20, 15-keto-PGE2 reductase activity” value in assay [7] is > 20 fold. Besides, in assay [8], the “increase in potency relative to 20, competition of 8-labeling” value is given as > 20 fold. Also, the “inhibition of FFF 8 labeling of endogenous PTGR2” value in [9] (5 μM, HEK293T cells) is “complete inhibition”. The “proteome-wide selectivity in blocking FFF 8 labeling, in words” value in assay [9] (HEK293T cells) is “excellent selectivity”. In [9] (read-out: inhibition of FFF 8 labeling of endogenous PTGR2), the inhibition (usually how much of the control response was suppressed) at 0.5 µM was ~80%. In addition, the “cross-reactivity with ZADH2, sequence-related homolog of PTGR2” value in assay [10] is on record as “did not cross-react”. The “rescue of 15-keto-PGE2-dependent PPARγ transcriptional activity” value in assay [11] is listed as “concentration-dependent rescue”. The “direct modulation of PPARγ” value in assay [12] is given as “neither 22 nor 23 directly modulated PPARγ”. The IC50 (as a rule, the concentration at which inhibition is half-maximal) in assay [13] is ~700 nM.

For `CCOC(=O)C1Cc2ccccc2CN1C(=O)c1ccc(SC)s1` (centres unmarked) [SR8278, reference compound], the “effect of co-treatment on the pro-adipogenic effects of 25” value in assay [1] was “blocked”.

Take `CC(C)(C)OC(=O)CN(Cc1ccc(Cl)cc1)Cc1ccc([N+](=O)[O-])s1` [GSK4112, reference compound]: the “effect of co-treatment on the pro-adipogenic effects of 25” value in assay [1] is listed as “had no effect”.

Take `C=CC1=C(C)c2cc3[nH]c(cc4nc(cc5[nH]c(cc1n2)c(C)c5CCC(=O)O)C(CCC(=O)O)=C4C)c(C)c3C=C` [protoporphyrn IX]: the IC50 in [14] came out at 130 nM.

Take `C#CCCC1(CCC(=O)N[C@@H](C)C(=O)Nc2cc(OC)c3ccccc3c2)N=N1` [Compound 26, (S)-3-(3-(but-3-yn-1-yl)-3H-diazirin-3-yl)-N-(1-((4-methoxynaphthalen-2-yl)amino)-1-oxopropan-2-yl)propanamide]: in [1], the “adipogenic activity” value is recorded as “much less adipogenic activity”.

For `COc1ccccc1C1CCN(S(=O)(=O)Cc2ccccc2)CC1` [Compound 23, 1-(Benzylsulfonyl)-4-(2-methoxyphenyl)piperidine], in [12], the “direct modulation of PPARγ” value was “neither 22 nor 23 directly modulated PPARγ”.
